# In the library only some 4.6% were active in any assay of this set; here they are far more common.
# APP 5'UTR act = activates APP 5'UTR luciferase reporter. activation, % at 2 µM. SH-SY5Y APP 5'UTR luciferase reporter, luminescence; zero percent = DMSO vehicle wells. 190,000 compounds, 1% hits;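 active = activation above a set limit, based on mean plus 3 SD of controls, cut at about 140% in these data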
# Wee1 degr inh = inhibitors of human Wee1 degradation; HeLa Luc-Wee1K328M stability, luciferase luminescence; 100% = proteasome inhibitor MG132 effect; reporter increase, % at 5 µM; 220,000 compounds, 1.2% hits; AID 1321;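 active = activation above the mean of all tested compounds plus 3 SD, set per screening run, cut at about 8.8% in these data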;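 also: cells exposed to compound for 20 h before luminescence read; 0% = DMSO alone and 100% = MG132 at 30 µM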
# Target sequence (P30291 whole entry K328M): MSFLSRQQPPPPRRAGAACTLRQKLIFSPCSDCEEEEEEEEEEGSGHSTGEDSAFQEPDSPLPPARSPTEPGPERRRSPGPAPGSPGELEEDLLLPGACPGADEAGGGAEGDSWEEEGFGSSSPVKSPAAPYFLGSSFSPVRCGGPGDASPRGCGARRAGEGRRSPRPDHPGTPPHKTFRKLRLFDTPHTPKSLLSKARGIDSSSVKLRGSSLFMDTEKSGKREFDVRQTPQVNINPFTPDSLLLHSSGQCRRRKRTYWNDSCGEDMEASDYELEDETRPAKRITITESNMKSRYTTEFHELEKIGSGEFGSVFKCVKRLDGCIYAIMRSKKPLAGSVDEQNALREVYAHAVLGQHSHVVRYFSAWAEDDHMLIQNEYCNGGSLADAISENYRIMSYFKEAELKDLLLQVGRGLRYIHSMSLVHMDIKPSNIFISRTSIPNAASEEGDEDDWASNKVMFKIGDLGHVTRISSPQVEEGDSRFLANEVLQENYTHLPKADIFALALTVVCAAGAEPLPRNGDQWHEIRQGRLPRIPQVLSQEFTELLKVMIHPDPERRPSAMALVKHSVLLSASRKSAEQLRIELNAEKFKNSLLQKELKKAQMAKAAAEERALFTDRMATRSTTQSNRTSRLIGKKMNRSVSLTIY
# STAT1 activator = STAT1 signaling activation | NIH 3T3 STAT1-luciferase reporter, IFN-gamma, luminescence; 100% = IFN-gamma alone, no compound | activation (% of control), % at 5.5 µM | 200,000 compounds, 2.6% hits | AID 932;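 active = activation above the screen-wide mean activation plus 3 SD, cut at about 130% in these data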;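 also: raw ratio to IFN-gamma control signal so 100% means no change and 0% no light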
# Mdm2 ligase inh = Mdm2 E3 ligase (human) inhibition; AID 1230; cell-based MDM2 ubiquitination luciferase reporter, 2 h; 0 = plate control, 100 = twice control, blank-subtracted; 210,000 compounds, 0.11% hits; signal enhancement, % at 5 µM; Q00987;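 active = signal enhancement of 30% or more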;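 also: luminescence tracks abundance of the self-degrading MDM2-luciferase fusion protein; higher signal means inhibition of MDM2 E3 ligase activity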
#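 Assay system: mammalian cells stably expressing self-ubiquitinating, self-degrading MDM2 E3–luciferase fusion. Quantity: 2000 cells in each well. Medium: DMEM culture medium. Compound dosing: single-point 5 µM. Timing: cell settling 4 h, compound treatment 2 h, both 37 °C. Technique: luciferase luminescence. Read-out basis: percent signal gain over controls, blank-subtracted. Benchmarks: plate controls and plate blanks.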
# p97 ATPase inh = blocks human p97 ATPase activity; P55072; recombinant p97 ATPase, Kinase-Glo ATP luminescence, 3 h; inhibition, % at 8 µM; 220,000 compounds, 0.42% hits; in the data active = inhibition above about 15%;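 also: 0% = DMSO vehicle and 100% = wells lacking enzyme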
# NF-kB expr up = compounds increasing NF-kB expression in human neuronal cells. AID 1239. NF-kB reporter expression; active compounds read high. 190,000 compounds, 1.6% hits. fold change at 12.5 µM; in the data active = fold change above about 3.3
# Active calls of the source: *; / = no result shown.
SMILES,APP 5'UTR act,Wee1 degr inh,STAT1 activator,Mdm2 ligase inh,p97 ATPase inh,NF-kB expr up
CCC(C)c1ccc(NC(=O)c2cccnc2)cc1 (stereo not drawn),103.9,4.3,133.0*,-16.0,-1.5,3.91*
Cc1cccc(N/N=C2/COC(C)(C)CC2=O)c1,70.9,4.6,135.6*,-16.8,-0.2,1.23
NC(=O)c1c(NC(=S)Nc2ccccc2)sc2c1CCCC2,7.0,-1.2,131.7*,8.4,6.2,1.7
CN(CCO)c1c2c(nc3cc(-c4cccc(F)c4)nn13)CCCC2,153.3*,-1.9,141.5*,-19.7,-8.7,2.12
Nc1nc(COc2ccccc2)cs1,17.0,2.8,101.8,-15.1,-4.6,1.39
COC(=O)c1ccc2nc(-c3ccc4c(c3)OCO4)cn2c1,90.0,-0.6,39.0,-79.8,-0.7,4.98*
COc1ccc(/C=C/C(=O)c2c(C)nc3ccccn23)cc1,106.5,-0.1,140.9*,-1.1,2.1,1.71
CCCC/C(C)=N/NC(=O)Nc1ccccc1,32.9,3.6,106.9,-13.6,8.3,1.42
COC(=O)c1ccc(COc2ccc(C=O)cc2OC)o1,-2.4,-2.0,102.0,-11.8,2.5,1.38
CCOc1ccc(C(=O)Nc2ncccc2Cl)cc1,42.5,0.3,129.3*,-9.8,2.1,2.47
CCC(C)(NC=O)C(=O)Nc1c(C)cccc1C (stereo not drawn),/,-1.1,/,-13.2,1.7,/
COc1ccc(CCNC(=O)C2CCN(C(=O)c3ccc([N+](=O)[O-])cc3)CC2)cc1,-23.3,-3.0,104.0,-7.8,-2.4,1.13
O=C(NCCC1=CCCCC1)c1cnc2n(c1=O)CCS2,44.8,-0.2,133.1*,-3.6,3.0,1.53
Nc1ccc(O)c(-c2nc3ccccc3s2)c1,21.6,-0.9,127.9,-18.8,-4.1,2.06
Cc1nc2ccc3nc(NC(=O)C4COc5ccccc5O4)sc3c2s1 (stereo not drawn),-10.3,-1.4,97.4,-73.7,-2.8,1.13
Cc1nn2cc(-c3ccc(-c4ccccc4)cc3)nc2s1,117.2,2.8,112.6,-9.7,4.4,4.4*
CCCCC(CCC(=O)NNC(=O)Cc1ccccc1)C(=O)O (stereo not drawn),-3.7,-1.0,99.3,-17.9,-7.4,1.21
CS(=O)(=O)N1CCN(C(=O)Cc2ccccc2Cl)CC1,-4.2,0.9,98.0,-3.0,1.2,1.31
COc1ccc([N+](=O)[O-])cc1/C=N/Nc1nn[nH]n1,1.5,0.8,98.1,-4.0,5.3,0.93
CC1Cc2cccc3c(O)c(C(=O)c4nn[nH]n4)c(=O)n1c23 (stereo not drawn),-8.8,-2.7,94.4,-1.0,2.5,1.05
CCCC(=O)Nc1ccc(NC(=O)c2ccccn2)cn1,77.3,-1.2,140.6*,-34.7,-1.9,1.95
CCOC(=O)N1CCC(N2C(=O)c3ccccc3C2Nc2ccc(S(=O)(=O)N3CCCCC3)cc2)CC1 (stereo not drawn),1.2,0.8,100.8,-19.0,-3.0,0.7
Nc1nc2ccccc2n1C(=O)c1ccc(F)cc1,187.8*,3.6,81.3,-48.8,-5.9,3.17
CCN(CC)CCCNC(=O)Cn1nc([N+](=O)[O-])c(Cl)c1C,-6.2,-0.3,100.2,6.8,1.7,1.07
COC(=O)c1nnn(-c2nc(N(C)C)nc(N(C)C)n2)c1C,-12.2,6.8,98.1,-17.5,0.8,1.08
SMILES,APP 5'UTR act,Wee1 degr inh,STAT1 activator,Mdm2 ligase inh,p97 ATPase inh,NF-kB expr up
CCc1nc2ccccc2[nH]1,11.3,2.6,101.2,-9.4,7.0,1.21
Clc1ccc(Nc2nc(-c3cccnc3)cs2)cc1,47.2,1.0,116.3,-2.5,0.4,1.88
CC12CCC(c3c(C(=O)O)nn(-c4ccccc4)c31)C2(C)C (stereo not drawn),-3.7,-3.2,101.0,-22.2,1.7,1.12
O=c1[nH]c(/C(Cl)=C/c2cccc(C(F)(F)F)c2)nc2cc(Cl)ccc12,-6.9,4.6,101.0,9.2,2.2,1.45
CN1Cc2cccc3c2C(Cc2ccccc2S3)C1 (stereo not drawn),-15.5,3.6,108.7,-12.9,3.0,0.93
Cc1c(Cl)cccc1NC(=O)c1ncn[nH]1,/,0.4,/,/,1.1,/
CN(C)c1ccc(/C=C2/C(=O)N(c3ccc([N+](=O)[O-])cc3)N=C2N2CCOCC2)cc1,-1.6,0.7,106.3,-7.8,31.5*,1.1
O=C(CSCc1cnn(-c2ccccc2)c1-n1cccc1)NCc1ccccn1,-14.2,-2.3,103.0,-0.2,0.2,0.76
Cc1ccc(NC2=C(N3CCOCC3)C(=O)c3ccccc3C2=O)cc1,151.2*,0.1,128.3,-44.4,5.5,1.79
O=C(NC(=S)Nc1ccc(N2CCCCC2)cc1)c1cccs1,136.2*,2.5,148.3*,-7.0,-3.3,1.53
CC(OC(=O)CCc1nc2ccccc2[nH]c1=O)c1ccccc1 (stereo not drawn),-3.8,10.7*,92.3,-0.2,2.1,0.98
COc1ccc(SCC(=O)c2cc(C)c(OC(=S)N(C)C)c(C)c2)cc1,/,0.8,106.2,-11.8,-2.0,1.02
N#CC(CO)(Cc1ccc(OC(F)F)cc1)c1nc2ccccc2[nH]1 (stereo not drawn),10.6,6.2,107.3,14.5,4.1,0.97
COc1cccc(Cn2cc(C(=O)NCCN(C)C)nn2)c1,13.8,1.2,103.4,0.8,3.5,1.37
COc1cccc(NC(=O)c2ccc(NC(=O)C(C)(C)C)cc2)c1,93.7,2.7,136.3*,-9.0,3.1,2.14
O=C(NC12CC3CC(CC(C3)C1)C2)c1ccc(-c2ccccc2Cl)o1,181.9*,5.0,171.1*,-14.2,-0.3,1.22
O=C(/C=C/c1cn(-c2ccccc2)nc1-c1cccc(Cl)c1)N1CCN(c2ccccn2)CC1,-3.6,-0.4,106.6,-17.6,-0.1,0.42
O=[N+]([O-])c1ccccc1-c1ccc(/C=N/n2cnnc2)o1,15.9,3.0,100.4,-3.1,1.5,0.81
CC1=CC(C)[C@H](/C=N/n2c(=O)[nH]c3c([nH]c4ccc(C)cc43)c2=O)C(C)C1 (stereo partly drawn),-13.9,-0.3,100.8,-92.8,-3.4,0.94
O=C(N/N=C1\CCc2ccccc21)c1ccncc1,54.9,-1.3,129.7*,3.2,3.8,1.3
CCCc1cc(NC(=O)CCl)n(-c2ccccc2)n1,-6.5,-0.1,109.9,-1.2,1.2,2.42
Cc1ccc(/C=N/N2CCN(c3ccccn3)CC2)cc1,-1.5,-3.9,142.0*,3.8,2.2,2.18
COc1ccc(CN=C2NN=C(c3ccc(Cl)cc3)CS2)cc1,7.6,-0.1,143.7*,-10.2,8.3,2.83
CCCc1c(C)[nH]c2ccc(NC(C)=O)cc2c1=O,-10.9,8.9*,98.2,-7.4,1.3,1.2
CC12CCC(c3c(CO)nn(-c4ccccc4)c31)C2(C)C (stereo not drawn),-8.7,10.3*,99.3,-11.6,-0.2,1.09
CC(C)(C)c1ccc(C(=O)/C=C2\NC(=O)CS2)cc1,118.7,1.8,121.0,-28.4,-6.0,6.62*
NC(=O)c1c(NC(=O)c2cnccn2)sc2c1CCCC2,94.0,-0.6,134.7*,10.7,8.9,1.55
